The test system of assay [1] is HCT-116. Put plainly: Induction of apoptosis in human HCT116 cells assessed as early apoptotic cells at 5 uM after 24 hrs by annexin V-FITC/propidium iodide staining-based flow cytometric analysis (reference value: 2.27%). The assay is classed as functional.
For assay [2], the system named is HCT-116. The experiment in a line: Induction of apoptosis in human HCT116 cells assessed as late apoptotic cells at 5 uM after 24 hrs by annexin V-FITC/propidium iodide staining-based flow cytometric analysis (reference value: 1.05%). The assay is classed as functional. (In flow cytometry, cells or beads pass a laser one at a time.)
Assay [3] concerns HCT-116. The experiment in a line: Induction of apoptosis in human HCT116 cells assessed as necrotic cells at 5 uM after 24 hrs by annexin V-FITC/propidium iodide staining-based flow cytometric analysis (reference value: 8%). The assay is classed as functional.
Assay [4] deals with HCT-116. Put plainly: Induction of apoptosis in human HCT116 cells assessed as early apoptotic cells at 5 uM after 48 hrs by annexin V-FITC/propidium iodide staining-based flow cytometric analysis (reference value: 2.76%). Format: functional.
For assay [5], the system named is HCT-116. Put plainly: Induction of apoptosis in human HCT116 cells assessed as late apoptotic cells at 5 uM after 48 hrs by annexin V-FITC/propidium iodide staining-based flow cytometric analysis (reference value: 3.03%). Format: functional.
In assay [6] the test system is HCT-116. The experiment in a line: Induction of apoptosis in human HCT116 cells assessed as necrotic cells at 5 uM after 48 hrs by annexin V-FITC/propidium iodide staining-based flow cytometric analysis (reference value: 5.25%). Format: functional.
The nature of assay [7]: Cytotoxicity against HLF assessed as growth inhibition after 72 hrs by MTT assay. Format: functional. Particulars: Homo sapiens. For orientation: Tetrazolium assays rely on reduction of a dye to a coloured formazan, in cell work by metabolically active cells.
The test system of assay [8] is HCT-116. Put plainly: Cytotoxicity against human HCT116 cells assessed as growth inhibition after 72 hrs by MTT assay. Format: functional, cell-based. Particulars: HCT-116, 72 h.
The test system of assay [9] is MDA-MB-231. Put plainly: Cytotoxicity against human MDA-MB-231 cells assessed as growth inhibition after 72 hrs by MTT assay. Format: functional, cell-based. Particulars: MDA-MB-231, 72 h.
Assay [10] deals with T1, DNA topoisomerase 1 (Homo sapiens) (UniProt P11387).
T1 sequence (whole entry): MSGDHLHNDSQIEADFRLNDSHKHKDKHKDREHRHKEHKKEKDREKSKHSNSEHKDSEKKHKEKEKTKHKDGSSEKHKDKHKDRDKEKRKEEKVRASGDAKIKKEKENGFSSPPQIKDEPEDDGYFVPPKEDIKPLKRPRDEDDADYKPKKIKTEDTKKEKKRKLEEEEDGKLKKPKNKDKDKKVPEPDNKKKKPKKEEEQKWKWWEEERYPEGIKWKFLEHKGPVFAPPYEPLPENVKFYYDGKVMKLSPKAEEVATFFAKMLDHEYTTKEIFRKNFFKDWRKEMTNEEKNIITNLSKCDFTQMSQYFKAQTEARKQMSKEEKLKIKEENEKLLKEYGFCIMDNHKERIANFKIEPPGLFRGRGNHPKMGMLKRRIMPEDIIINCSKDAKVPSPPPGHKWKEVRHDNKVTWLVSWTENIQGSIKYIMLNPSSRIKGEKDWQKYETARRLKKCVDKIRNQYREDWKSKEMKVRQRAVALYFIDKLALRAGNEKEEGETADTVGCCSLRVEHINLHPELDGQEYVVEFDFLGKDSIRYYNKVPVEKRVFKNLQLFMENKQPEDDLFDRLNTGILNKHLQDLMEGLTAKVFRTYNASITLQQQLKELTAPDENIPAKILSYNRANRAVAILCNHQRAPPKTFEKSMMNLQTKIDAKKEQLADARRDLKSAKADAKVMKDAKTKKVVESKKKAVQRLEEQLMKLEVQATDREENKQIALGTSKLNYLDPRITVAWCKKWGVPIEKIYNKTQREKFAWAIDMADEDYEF
The experiment in a line: Inhibition of topoisomerase1 (unknown origin)-mediated pBR322 DNA relaxation at 50 uM after 15 mins by agarose gel electrophoresis. The gist of the method: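 Relaxation of supercoiled pBR322 plasmid by purified Top1 with compound at 50 μM; camptothecin 50 μM as reference; DNA-only and DNA + enzyme lanes as controls; gel read-out; repeated 3 times.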

Assay [11] addresses DNA topoisomerase 2-alpha (Homo sapiens) (UniProt P11388). Put plainly: Inhibition of topoisomerase-2alpha (unknown origin)-mediated pBR322 DNA relaxation at 50 uM after 30 mins by agarose gel electrophoresis. The gist of the method: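 Purified Top2α relaxation of supercoiled pBR322 plasmid with compound at 50 μM; etoposide 50 μM as reference; DNA-only and DNA + enzyme lanes as controls; gel read-out; repeated 3 times.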

The target of assay [12] is Histone deacetylase 1 (Homo sapiens, UniProt Q13547). The experiment in a line: Inhibition of recombinant full length human HDAC1 (1 to 482) expressed in baculovirus infected insect Sf9 cells using fluorogenic HDAC substrate 3 after 30 mins by fluorescence assay.
Assay [13] deals with HCT-116. The experiment in a line: Induction of apoptosis in human HCT116 cells at 5 uM after 24 hrs by annexin V-FITC/propidium iodide staining-based flow cytometric analysis relative to control. Format: functional.
Assay [14] deals with HCT-116. The experiment in a line: Induction of apoptosis in human HCT116 cells at 5 uM after 48 hrs by annexin V-FITC/propidium iodide staining-based flow cytometric analysis relative to control. Format: functional.

Drawing on ChEMBL document CHEMBL3576845, “Discovery of Novel Multiacting Topoisomerase I/II and Histone Deacetylase Inhibitors” (ACS Med Chem Lett, 2015), this text covers Activity, IC50 and inhibition for eleven molecules.

Calls of active or inactive are those of the source. No cut-off for these calls is given here. A value given as a limit tells only on which side of the number the result lay.

What is called IC50 is the midpoint of a concentration-inhibition curve.

Sequence of DNA topoisomerase 2-alpha (Homo sapiens) (P11388 whole entry): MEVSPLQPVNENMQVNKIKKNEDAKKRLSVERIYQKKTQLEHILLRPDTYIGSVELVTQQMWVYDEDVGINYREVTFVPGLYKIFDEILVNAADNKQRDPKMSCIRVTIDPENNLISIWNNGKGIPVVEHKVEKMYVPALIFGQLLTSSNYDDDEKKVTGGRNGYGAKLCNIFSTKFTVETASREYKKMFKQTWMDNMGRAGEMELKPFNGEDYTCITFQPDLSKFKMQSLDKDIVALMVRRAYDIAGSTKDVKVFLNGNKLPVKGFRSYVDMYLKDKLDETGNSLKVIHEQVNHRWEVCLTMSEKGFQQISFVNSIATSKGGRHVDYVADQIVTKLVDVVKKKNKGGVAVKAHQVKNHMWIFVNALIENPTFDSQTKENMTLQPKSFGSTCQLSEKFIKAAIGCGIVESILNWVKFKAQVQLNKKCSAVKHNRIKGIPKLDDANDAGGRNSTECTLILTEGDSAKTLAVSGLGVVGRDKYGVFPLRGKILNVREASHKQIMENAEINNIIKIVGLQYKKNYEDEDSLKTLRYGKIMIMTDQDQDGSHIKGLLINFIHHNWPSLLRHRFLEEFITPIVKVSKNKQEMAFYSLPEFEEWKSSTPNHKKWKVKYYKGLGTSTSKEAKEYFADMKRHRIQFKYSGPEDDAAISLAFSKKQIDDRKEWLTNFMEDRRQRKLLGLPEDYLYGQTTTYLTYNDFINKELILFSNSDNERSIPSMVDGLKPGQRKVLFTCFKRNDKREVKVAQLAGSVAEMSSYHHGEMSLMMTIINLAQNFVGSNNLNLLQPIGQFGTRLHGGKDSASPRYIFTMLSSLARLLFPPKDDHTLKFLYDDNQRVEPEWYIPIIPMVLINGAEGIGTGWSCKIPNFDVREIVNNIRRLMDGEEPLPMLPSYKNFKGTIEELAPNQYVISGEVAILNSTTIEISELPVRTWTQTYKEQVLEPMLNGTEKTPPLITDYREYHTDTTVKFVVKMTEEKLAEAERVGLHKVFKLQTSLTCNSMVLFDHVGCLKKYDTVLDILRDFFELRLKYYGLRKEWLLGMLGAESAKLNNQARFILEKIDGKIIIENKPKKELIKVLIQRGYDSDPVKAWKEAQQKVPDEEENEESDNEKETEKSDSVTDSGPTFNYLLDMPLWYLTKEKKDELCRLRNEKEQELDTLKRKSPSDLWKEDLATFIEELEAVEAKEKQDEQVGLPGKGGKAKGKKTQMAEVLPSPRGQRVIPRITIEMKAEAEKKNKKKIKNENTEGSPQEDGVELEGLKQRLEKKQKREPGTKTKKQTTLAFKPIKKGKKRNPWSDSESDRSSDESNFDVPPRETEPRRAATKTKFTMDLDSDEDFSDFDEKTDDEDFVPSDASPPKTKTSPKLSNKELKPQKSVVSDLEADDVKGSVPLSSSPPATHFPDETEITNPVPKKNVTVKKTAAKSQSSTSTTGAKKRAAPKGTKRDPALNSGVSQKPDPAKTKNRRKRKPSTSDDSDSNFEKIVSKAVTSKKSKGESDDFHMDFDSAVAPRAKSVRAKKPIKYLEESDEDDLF
Sequence of Histone deacetylase 1 (Q13547 whole entry): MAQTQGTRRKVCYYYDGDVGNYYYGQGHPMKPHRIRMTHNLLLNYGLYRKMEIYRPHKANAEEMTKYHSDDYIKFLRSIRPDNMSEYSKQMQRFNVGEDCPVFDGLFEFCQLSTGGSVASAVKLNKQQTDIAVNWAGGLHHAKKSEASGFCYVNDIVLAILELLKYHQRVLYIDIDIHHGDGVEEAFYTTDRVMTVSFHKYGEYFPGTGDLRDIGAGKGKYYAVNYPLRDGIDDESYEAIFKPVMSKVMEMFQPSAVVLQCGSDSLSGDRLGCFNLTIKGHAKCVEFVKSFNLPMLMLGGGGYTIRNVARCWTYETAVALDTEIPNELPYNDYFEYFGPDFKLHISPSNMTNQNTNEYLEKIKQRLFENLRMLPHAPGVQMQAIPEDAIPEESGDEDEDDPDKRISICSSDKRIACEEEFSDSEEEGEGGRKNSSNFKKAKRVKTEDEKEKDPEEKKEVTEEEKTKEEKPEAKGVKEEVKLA

As for `O=C(CCCCCCC(=O)Nc1ccccc1)NO` [VORINOSTAT], the Activity is recorded as 19.2% in [1]; 6.34% in assay [2]; 1.76% in assay [3]; 11.37% in assay [4]; 35.44% in [5]; 15.64% in assay [6].
`COc1ccc2[nH]c3c(c2c1)CCN1C(=O)c2cc(NC(=O)CCCCC(=O)NO)ccc2N(C)C31` (configuration not stated): the IC50 is 62 µM in assay [7], 22 µM in assay [8], 36 µM in assay [9] and 0.275 µM in assay [12]. The inhibition result in [10] was “inactive”. In addition, the inhibition entry in [11] is “Active”.
As for `CN1c2ccc(NCc3ccc(-c4nnc(CCCC(=O)NO)o4)cc3)cc2C(=O)N2CCc3c([nH]c4ccc(O)cc34)C21` (configuration not stated), the IC50 in assay [7] was more than 168 µM; in assay [8], 11 µM; in assay [9], more than 168 µM; in assay [12] it was more than 10 µM. The inhibition result in assay [10] and in assay [11] was “Active” each time.
For the molecule `COc1ccc2[nH]c3c(c2c1)CCN1C(=O)c2cc(NC(=O)CCCCCC(=O)NO)ccc2N(C)C31` (configuration not stated), the half-maximal inhibitory concentration (IC50) in [7] was 68 µM; in [8], 35 µM; in [9], 58 µM; in assay [12], more than 10 µM. Besides, in assay [10], the inhibition result is “inactive”. In assay [11], the inhibition result is “Active”.
Consider `CN1c2ccc(NCc3ccc(-c4nnc(CCCCCCC(=O)NO)o4)cc3)cc2C(=O)N2CCc3c([nH]c4ccc(O)cc34)C21` (configuration not stated), for which the IC50 in assay [7] was 6.1 µM; in [8] it was 9.7 µM; in [9] it was 5.7 µM; in assay [12], 0.089 µM. Further, the inhibition result in assay [10] and in assay [11] was “Active” throughout.
Consider `CN1c2ccc(N)cc2C(=O)N2CCc3c([nH]c4ccc(O)cc34)C21` (configuration not stated), for which the IC50 in [7] was 0.47 µM; in [8], 0.43 µM; in assay [9] it was 0.49 µM. In addition, the inhibition result in [10] and in assay [11] was “Active” each time. Further, the Activity in [13] was 11.09%; in assay [14], 16.39%.
As to `CN1c2ccc(NCc3ccc(-c4noc(CCCC(=O)NO)n4)cc3)cc2C(=O)N2CCc3c([nH]c4ccc(O)cc34)C21` (configuration not stated), the IC50 in assay [7] came out at 6.7 µM; in assay [8] it was 3.5 µM; in assay [9] it was 16 µM; in assay [12], 0.321 µM. Also, the inhibition entry in assay [10] and in [11] was “Active” each time.
`CN1c2ccc(NCc3ccc(-c4nnc(CCCCC(=O)NO)o4)cc3)cc2C(=O)N2CCc3c([nH]c4ccc(O)cc34)C21` (configuration not stated): the IC50 in assay [7] turned out to be 26 µM; in assay [8], 4.9 µM; in assay [9], 30 µM; in assay [12], 0.093 µM. The inhibition result in assay [10] and in [11] was “Active” in each case.
For the molecule `CN1c2ccc(NCc3ccc(-c4noc(CCCCC(=O)NO)n4)cc3)cc2C(=O)N2CCc3c([nH]c4ccc(O)cc34)C21` (configuration not stated), the 50% inhibitory concentration (IC50) in assay [7] was found to be 8.2 µM; in [8], 3.7 µM; in [9], 5.9 µM; in assay [12], 0.19 µM. Moreover, the inhibition result in assay [10] and in assay [11] was “Active” throughout.
Take `COc1cc([C@@H]2c3cc4c(cc3[C@@H](O[C@@H]3O[C@@H]5CO[C@@H](C)O[C@H]5[C@H](O)[C@H]3O)[C@H]3COC(=O)[C@H]23)OCO4)cc(OC)c1O`: the inhibition entry in assay [11] was “Active”.
Take `CN1c2ccc(NCc3ccc(NC(=O)CCCCCCC(=O)NO)cc3)cc2C(=O)N2CCc3c([nH]c4ccc(O)cc34)C21` (configuration not stated): the IC50 in assay [7] is 13 µM; in assay [8] it was 2.1 µM; in assay [9], 14 µM; in assay [12], 0.03 µM. Also, the inhibition entry in assay [10] and in assay [11] was “Active” throughout.
